Platelet DG rel = modulates dense granule release in human platelets; human platelet-rich plasma, SFLLRN dense granule ATP release, luminescence; inhibition, %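 (compounds screened at 7.5 µM in platelet-rich plasma)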; actives 0.22% (n = 300,000);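 active = mean replicate score, as percent of positive control, at or above 50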
FLuc inh counter = counter-screen for luciferase assay inhibitors: firefly luciferase inhibition. inhibition, % at 10 µM. actives 1.5% (n = 200,000). ATPLite firefly luciferase biochemical luminescence, 10 min. P08659;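 active = inhibition above about 50% when tested at 10 µM, limit read from the data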
Target sequence (P08659 whole entry, looked up): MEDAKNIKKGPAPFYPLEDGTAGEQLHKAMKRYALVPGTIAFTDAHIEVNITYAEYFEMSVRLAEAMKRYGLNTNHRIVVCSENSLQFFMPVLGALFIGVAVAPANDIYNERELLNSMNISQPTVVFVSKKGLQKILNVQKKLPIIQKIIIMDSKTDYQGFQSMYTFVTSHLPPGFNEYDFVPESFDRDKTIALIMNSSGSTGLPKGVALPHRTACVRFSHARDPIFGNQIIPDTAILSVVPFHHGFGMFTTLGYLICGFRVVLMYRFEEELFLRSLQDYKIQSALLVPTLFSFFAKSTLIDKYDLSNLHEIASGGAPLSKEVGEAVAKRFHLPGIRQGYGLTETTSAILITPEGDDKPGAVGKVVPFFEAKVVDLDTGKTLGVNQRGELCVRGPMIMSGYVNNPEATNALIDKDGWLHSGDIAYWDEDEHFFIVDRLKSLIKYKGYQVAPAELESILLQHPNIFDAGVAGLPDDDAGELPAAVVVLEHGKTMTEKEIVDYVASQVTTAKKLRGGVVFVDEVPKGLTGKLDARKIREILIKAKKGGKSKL
PPC-1+TRAIL kill = compounds killing PPC-1 cancer cells with TRAIL present (potentiator screen, no TRAIL-free arm); actives 0.41% (n = 220,000); PPC-1 cells + TRAIL, ATPLite viability luminescence; cell killing (% activity), % at 4 µM or 5 µM;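 active = cell killing above 50% in the first pass at 4 µM, then a duplicate retest at 5 µM averaging 50% or more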;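 note: plate controls were cells with TRAIL plus DMSO for no effect and medium-only wells lacking cells for full effect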
C8 TRAIL sens = caspase-8 TRAIL sensitization; NB7+C8 cells + TRAIL, ATPlite viability luminescence; actives 1% (n = 360,000); inhibition (viability loss, TRAIL sensitization), % at 10 µM;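 active = compounds causing at least 50% loss of cell viability in the single-dose screen, relative to plate controls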
FLuc act counter = firefly luciferase counter-screen for stimulation assays; P08659; AID 1027; 200,000 tested, under 10 active; activation factor at 10 µM; ATPlite luciferase biochemical, luminescence, 10 min; 0 = ATP-free wells, 1 = DMSO control;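 active = luciferase activation factor, scaled between plate controls, of at least 2 with compound at 10 µM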
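System: luciferase plus luciferin reagent, cell-free; medium: PBS as buffer for the ATP substrate; dosing: test compounds dosed from 2 mM stocks in 100% DMSO; timing: 10 min post-reagent at room temperature; measured by: luminescence measurement of luciferase light output; evaluation: luciferase activation, seen as luminescence increase over controls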
* = called active by the depositor; nt = no result given. Sampled rows, rich in hits. Any-hit rate of the full collection: about 1.6%.

SMILES | Platelet DG rel | FLuc inh counter | PPC-1+TRAIL kill | C8 TRAIL sens | FLuc act counter
O=C(CCl)Nc1ccccc1Sc1ccccc1 | 0.9 | -4.8 | 12.5 | 83.1* | 1
Cc1c(/C=C/C(=O)c2ccc(O)cc2)cnn1C | 20.5 | 57.9* | 25.8 | 27.8 | 0.4
CCNC(=O)COC(=O)c1cc(C)n(-c2ccccc2)c1C | -6.6 | 5.7 | 11.8 | 4.8 | 0.9
CCC1=NN(C(=O)c2ccc(C)cc2)C(O)(c2ccc(Br)cc2)C1 (stereo not drawn) | -5.0 | 3.5 | 9.0 | 9.7 | 1
COc1ccc(S(=O)(=O)N(C)CC(=O)Nc2ccc3c(c2)OCO3)cc1OC | 70.7* | -0.6 | 3.3 | -0.1 | 1
COCCCN1C(=O)C(CC(=O)NCc2cccc3ccccc23)CC(C(=O)N(C(C)C)C(C)C)=C1C (stereo not drawn) | nt | nt | nt | 9.0 | nt
O=C(Sc1cccc2cccnc12)c1ccccc1Br | 0.3 | nt | nt | -3.7 | nt
NC(=S)Cc1nc2n(n1)Cc1ccccc1-2 | 9.2 | -2.8 | 16.2 | 2.3 | 1
Cc1ccc(-c2nc3ccccc3n2C(C(=O)NC(C)(C)C)C2CC2)cc1 (stereo not drawn) | nt | nt | nt | -0.3 | nt
C#CCSc1nnc(-c2ccc(C)cc2)o1 | nt | 55.5* | 17.2 | 90.1* | 0.4
CC(=O)c1ccc(NC(=O)c2cccc(N3C(=O)c4ccccc4C3=O)c2)cc1 | -0.2 | nt | nt | 8.0 | nt
O=C(N/N=C/c1c[nH]c2ccccc12)c1cc(-c2ccc(-c3ccccc3)cc2)n[nH]1 | -4.1 | 50.1* | 26.4 | 45.1 | 0.5
O=Nc1ccc(NO)c2ccccc12 | nt | nt | nt | 71.2* | nt
Cc1cc(-c2nc3cc(F)ccc3s2)ccc1N | nt | nt | nt | 73.4* | nt
O=c1cc(-c2ccccc2)oc2ccc3ccccc3c12 | nt | nt | nt | 88.3* | nt
Cc1ccsc1/C=N\NC(=O)c1n[nH]c2c1CCC2 | 35.9 | 70.9* | 22.7 | 43.7 | 0.3
COc1cccc(CNC(=O)[C@@H]2CCCN2C(=O)[C@H]2CCCCN2C(=O)c2ccccc2)c1 | nt | nt | nt | -1.7 | nt
COc1ccc(-c2nn(-c3ccccc3)cc2/C=N/O)cc1OC | 6.1 | nt | nt | 8.3 | nt
CCOC(=O)c1ccccc1Nc1cn(C(C)=O)c2ccccc12 | -26.7 | -2.9 | -16.2 | 10.6 | 1
CN(C(=O)COC(=O)c1cnc(Cl)c(Cl)c1)C1CCCCC1 | nt | nt | nt | 69.0* | nt
COc1ccc(C(=O)Nc2ccc3c(c2)nc2n3CCSC2)cc1 | 0.2 | 65.7* | 33.7 | 32.0 | 0.3
COc1cccc(NC(=O)c2nc(S(C)(=O)=O)ncc2Cl)c1 | 2.5 | nt | nt | 66.3* | nt
O=c1[nH]c(Nc2nc3ccccc3o2)nc2c1CCCC2 | -3.6 | 69.6* | 48.7 | 54.8* | 0.3
COc1ccc(N/C=C/C(=O)c2ccc3c(c2)OCO3)cc1OC | 14.6 | 59.6* | -6.5 | 25.4 | 0.4
CCCn1c(C)cc(C(=O)COC(=O)c2nccnc2N)c1C | 1.9 | 78.1* | 12.6 | 34.0 | 0.2
SMILES | Platelet DG rel | FLuc inh counter | PPC-1+TRAIL kill | C8 TRAIL sens | FLuc act counter
CCOc1ccccc1Nc1ccc(C(=O)O)cc1NC(C)=O | nt | -1.7 | 54.2* | 5.0 | 1
O=C(Cc1ccc(Cl)cc1)Nc1ccccc1Sc1ccccc1 | -36.5 | -6.0 | 0.0 | 19.5 | 1.1
CSc1ncccc1C(=O)OCC(=O)c1cc(C)n(CC2CCCO2)c1C (stereo not drawn) | 4.2 | nt | 31.7 | 47.6* | nt
C#CCSc1nnc(-c2ccc(O)cc2)o1 | 1.1 | 12.4 | 25.2 | 2.4 | 0.9
COc1ccccc1N1CCN(S(=O)(=O)CCNC(=O)C(C)Oc2ccccc2)CC1 (stereo not drawn) | nt | nt | nt | -15.7 | nt
CCOC(=O)[C@]12CCC=C1N(CCC1=CCCCC1)C(=O)[C@H](CC(=O)N1CCOCC1)C2 | nt | nt | nt | -5.0 | nt
CCCC(=O)Nc1nc2ccc(OCC)cc2s1 | -7.3 | 15.4 | 0.5 | 21.1 | 0.8
COc1cc2c(cc1OC)C1=C(C#N)CCC(=NC(=O)c3ccco3)N1CC2 | 1.8 | -2.6 | 20.8 | -3.7 | 1
Cc1ccc2nc(-c3ccc(SCC(=O)O)nc3)[nH]c2c1 | 2.0 | 42.6 | 30.2 | 48.0 | 0.6
C[C@H]1CN([C@@H](C)CO)C(=O)c2cc(-c3cccc(C#N)c3)cnc2O[C@H]1CN(C)C(=O)c1ccccn1 | nt | nt | nt | 6.3 | nt
COc1ccc(NC(=O)c2nc3nc(C)cc(C(F)F)n3n2)cc1OC | 67.8* | -2.6 | -4.6 | -5.5 | 1
CCC(=O)NC(c1ccc(C)cc1)c1cc([N+](=O)[O-])c2cccnc2c1O (stereo not drawn) | -2.3 | -3.5 | 22.7 | 53.6* | 1
COC(=O)CSc1nnc(NC(=O)c2ccc3c(c2)OCO3)s1 | 8.5 | nt | nt | 77.1* | nt
CCNC(=S)N/N=C(\C)c1ccc(N2CCOCC2)cc1 | -7.2 | -3.1 | 6.1 | -1.0 | 1
O=C(O)c1cccc(NC(=O)c2ccc3c(c2)C(=O)N(CC2CCCO2)C3=O)c1 (stereo not drawn) | 3.8 | 50.9* | 3.9 | 15.6 | 0.5
COc1ncc(-c2ccc(N3C(c4ccc([N+](=O)[O-])cc4)=Cc4ccccc4C3CC(C)=O)cc2)cn1 (stereo not drawn) | nt | nt | nt | -12.1 | nt
O=Cc1c(-c2ccccc2)cc2oc3ccccc3cc1-2 | 6.4 | nt | nt | 51.4* | nt
CCOC(=O)N1CCN(C2=C(NS(=O)(=O)c3ccc(C)cc3)C(=O)c3ccccc3C2=O)CC1 | 6.1 | nt | nt | 52.8* | nt
Cc1cccc(C)c1NC(=O)C1C(c2ccccc2)=Nc2ccccc2N1C(=O)c1cnccn1 (stereo not drawn) | nt | nt | nt | -3.6 | nt
Cc1cccc(C(=O)O/N=C2\CCCc3ccccc32)c1 | -0.6 | 80.6* | -5.5 | 15.7 | 0.2
O=C(/C=C/c1ccc2c(c1)OCO2)c1ccco1 | 17.6 | 58.3* | 22.2 | -4.7 | 0.4
N#CCOc1ccccc1/C=C/c1nc2ccccc2c(=O)[nH]1 | 3.6 | nt | nt | -5.6 | nt
CC(C)(C)N=C1NN=C(c2ccc(Cl)cc2)CS1 | 1.1 | nt | 5.9 | 5.2 | nt
COc1ccc(C=C2CCc3ccccc3C2=O)cc1 | nt | nt | nt | 86.8* | nt
Cn1c(NCc2ccccc2F)nc2cc(-c3cccc(C(F)(F)F)c3)sc2c1=O | nt | nt | nt | -4.5 | nt
CCOc1ccc(NC(=O)c2ccccc2OC)cc1 | 12.6 | 44.2 | 8.0 | 16.1 | 0.6
O=C(Nc1ccc(-c2nc3ccccc3[nH]2)cc1)C1CCCO1 (stereo not drawn) | 87.3* | 89.6* | 20.9 | 73.0* | 0.1

Screening data (PubChem BioAssay)
